Test results taken from ChEMBL document CHEMBL1136745 (J Med Chem, 2003).
≈ marks a conversion by molar mass, not a printed value.

Legend:
[1] = target: T1, GABA-A receptor; alpha-1/beta-2/gamma-2 (Homo sapiens) (UniProt P14867+P47870+P18507); assay: Maximum response for enhancement of currents elicited by GABA at EC5 (6-12 uM); format: functional
[2] = target: T1, GABA-A receptor; alpha-1/beta-2/gamma-2 (Homo sapiens); assay: Hill coefficient for enhancement of currents elicited by GABA at EC5 (6-12 uM); format: functional
[3] = target: T1, GABA-A receptor; alpha-1/beta-2/gamma-2 (Homo sapiens); assay: (§1) Direct activation of Gamma-aminobutyric acid A receptor in the absence of GABA; format: functional
Summary of the method: (§2)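 Oocytes expressing GABA_A receptors, two-electrode clamp at -50 mV, 20–22 °C, ND-96 pH 7.6; drug applied without GABA, stocks in 35% propylene glycol (superfusate ≤170 mM). […] Washout up to 15 min.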

[4] = target: T1, GABA-A receptor; alpha-1/beta-2/gamma-2 (Homo sapiens); assay: Maximum activation of Gamma-aminobutyric acid A receptor in the absence of GABA compared to 1 mM GABA; format: functional; summary of the method: as §2
[5] = Anesthetic potency, Concentration for loss of righting reflexes (LORR) in Rana temporaria; format: functional, frog
[6] = target: T1, GABA-A receptor; alpha-1/beta-2/gamma-2 (Homo sapiens); assay: Maximum levels of enhancement of currents from alpha-1-beta-2-gamma-2L-subunit of GABA receptor elicited by low concentrations of GABA; format: functional
[7] = target: T1, GABA-A receptor; alpha-1/beta-2/gamma-2 (Homo sapiens); assay: Maximum activation of Gamma-aminobutyric acid A receptor in the absence of GABA compared to GABA response; format: functional; summary of the method: as §2
[8] = target: Nicotinic acetylcholine receptor alpha1/beta1/gamma/delta (Mus musculus, UniProt P02716+P04756+P04760+P09690); assay: Inhibition of recombinant embryonic mouse muscle Nicotinic Acetylcholine Receptor (3 oocytes); format: cell-based, Oocyte
Summary of the method: (§3)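 Torpedo or embryonic mouse muscle nAChRs in Xenopus oocytes, two-electrode clamp at -70 mV, 20–22 °C, low-Ca ND-96 (0.3 mM CaCl2) without propylene glycol; drug coapplied 5 s with 10 μM acetylcholine after stable response; fit to single-site inhibition equation; reversibility after 5 min wash.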

Acetylcholine receptor [9] = target: T2, Acetylcholine receptor (Torpedo californica, UniProt P02710+P02712+P02714+P02718); assay: (§4) Inhibition of currents when compound wascoapplied with acetylcholine to recombinant Torpedo nAcChoR (from 6 oocytes); format: functional, cell-based, Oocyte; summary of the method: as §3
Torpedo = assay: Concentration that reduced photoincorporation of [3H]azietomidate into the alpha and beta subunits of the nAcChoR in membranes of Torpedo electric organ; format: functional
Summary of the method: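 Torpedo californica nAChR-rich membranes, 2 mg/mL in Torpedo saline pH 7.0 with 1 mM oxidized glutathione, with 0.9 μM [3H]azietomidate, ± 300 μM carbamylcholine, ± R-etomidate; irradiated at 4 °C, 6 min at 254 nm or 25 min at 365 nm; 8% SDS-PAGE, fluorography, excised bands counted by scintillation.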

[10] = Anesthetic potency, Concentration for loss of righting reflexes (LORR) in Xenopus tadpoles; format: functional, frog
Summary of the method: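 Pre-limb bud Xenopus tadpoles (1.5–2 cm), groups of 5–10 in oxygenated 5 mM Tris-HCl pH 7.4, low light; drug from buffer or ethanol stock (final ethanol ≤5 mM). Tipped at 30–40 min; no righting within 5 s = LORR. Pooled groups of 10–20; quantal curves by Waud method; SD reported.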

[11] = The octanol/water partition coefficient of [3H]azietomidate; format: physicochemical
Summary of the method: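 Octanol/water two-phase mixture shaken in amber vial, settled 12 h, radiolabel partition measured.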

[12] = Solubility in 0.05 M Tris-HCl buffer, pH 7.4; format: physicochemical; conditions: read-out: S
Summary of the method: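 Excess compound shaken 3 h in 0.05 M Tris-HCl pH 7.4, centrifuged 10000g for 3 min, concentration read at 350 nm.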

[13] = target: T3, GABA-A receptor; alpha-1/beta-2/gamma-2 (Homo sapiens, UniProt P14867+P18507+P47870); assay: Inhibition of currents elicited by GABA at EC5 (6-12 uM); format: functional
T3 sequence (P14867 whole entry): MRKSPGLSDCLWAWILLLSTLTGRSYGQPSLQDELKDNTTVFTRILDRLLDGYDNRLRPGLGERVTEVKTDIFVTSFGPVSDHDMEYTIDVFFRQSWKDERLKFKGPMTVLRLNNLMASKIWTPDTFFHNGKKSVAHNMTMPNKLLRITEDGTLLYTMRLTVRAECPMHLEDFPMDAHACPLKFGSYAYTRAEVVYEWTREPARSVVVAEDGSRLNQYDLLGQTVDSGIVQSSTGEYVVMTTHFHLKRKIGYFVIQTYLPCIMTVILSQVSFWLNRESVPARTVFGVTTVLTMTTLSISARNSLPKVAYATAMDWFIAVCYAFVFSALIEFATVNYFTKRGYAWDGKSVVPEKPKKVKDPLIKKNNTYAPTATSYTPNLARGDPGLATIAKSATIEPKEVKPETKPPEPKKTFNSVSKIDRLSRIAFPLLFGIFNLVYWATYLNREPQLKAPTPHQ
T3 sequence (P47870 whole entry): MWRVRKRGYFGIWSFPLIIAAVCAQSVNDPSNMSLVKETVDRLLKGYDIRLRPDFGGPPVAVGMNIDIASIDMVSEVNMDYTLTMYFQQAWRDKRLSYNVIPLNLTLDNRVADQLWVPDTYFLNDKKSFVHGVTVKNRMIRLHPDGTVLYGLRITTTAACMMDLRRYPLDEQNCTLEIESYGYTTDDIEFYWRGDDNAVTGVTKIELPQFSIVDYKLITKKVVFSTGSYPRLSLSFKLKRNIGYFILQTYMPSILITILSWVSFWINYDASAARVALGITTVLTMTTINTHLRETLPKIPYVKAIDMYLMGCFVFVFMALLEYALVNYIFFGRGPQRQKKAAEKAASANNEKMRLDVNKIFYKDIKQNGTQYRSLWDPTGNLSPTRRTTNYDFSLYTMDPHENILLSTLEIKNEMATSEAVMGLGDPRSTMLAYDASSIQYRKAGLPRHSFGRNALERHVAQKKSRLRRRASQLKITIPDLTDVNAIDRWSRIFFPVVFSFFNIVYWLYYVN
T3 sequence (P18507 whole entry): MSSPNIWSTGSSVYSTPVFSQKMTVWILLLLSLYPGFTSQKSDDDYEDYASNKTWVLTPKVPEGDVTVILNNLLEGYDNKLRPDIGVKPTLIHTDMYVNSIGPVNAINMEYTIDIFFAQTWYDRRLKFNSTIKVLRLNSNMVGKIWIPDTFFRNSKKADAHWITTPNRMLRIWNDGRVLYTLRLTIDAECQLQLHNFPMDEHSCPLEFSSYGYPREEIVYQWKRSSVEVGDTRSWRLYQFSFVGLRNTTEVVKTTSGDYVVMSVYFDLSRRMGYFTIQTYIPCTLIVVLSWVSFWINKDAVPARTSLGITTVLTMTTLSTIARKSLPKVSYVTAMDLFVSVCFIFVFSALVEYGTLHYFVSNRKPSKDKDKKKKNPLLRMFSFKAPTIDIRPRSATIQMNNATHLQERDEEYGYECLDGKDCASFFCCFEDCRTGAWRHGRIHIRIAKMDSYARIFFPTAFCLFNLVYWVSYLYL

[14] = target: T4, GABA-A receptor; anion channel (Rattus norvegicus) (UniProt O09028+P15431+P18506+P18508+P19969+P20236+P23574+P23576+P28471+P28473+P30191+P62813+P63079+P63138+Q91ZM7+Q9ES14); assay: Inhibition of [35S]TBPS binding to rat brain membranes at 100 uM; format: cell membranes; conditions: Membrane
[15] = target: T1, GABA-A receptor; alpha-1/beta-2/gamma-2 (Homo sapiens); assay: Maximum activation of Gamma-aminobutyric acid A receptor compared to maximal control GABA current at >320 uM; format: functional
[16] = target: T3, GABA-A receptor; alpha-1/beta-2/gamma-2; assay: Enhancement of currents elicited by GABA at EC5 (6-12 uM); format: functional
[17] = target: T4, GABA-A receptor; anion channel (Rattus norvegicus); assay: Inhibition of [35S]TBPS binding to rat brain membranes at 100 uM (Range = 80-90%); format: cell membranes; conditions: Membrane
[18] = target: GABA-A receptor; anion channel; assay: Inhibition of [35S]TBPS binding to rat brain membranes; format: cell membranes, Membrane
[19] = target: T3, GABA-A receptor; alpha-1/beta-2/gamma-2; assay: as §1; format: functional
Acetylcholine receptor [20] = target: T2, Acetylcholine receptor; assay: as §4; format: cell-based, Oocyte; summary of the method: as §3
[21] = target: T3, GABA-A receptor; alpha-1/beta-2/gamma-2; assay: Ability to enhance currents from alpha-1-beta-2-gamma-2L-subunit of GABA receptor elicited by low concentrations of GABA; format: functional

Nicotinic acetylcholine receptor alpha1/beta1/gamma/delta, sequence (P04756 whole entry): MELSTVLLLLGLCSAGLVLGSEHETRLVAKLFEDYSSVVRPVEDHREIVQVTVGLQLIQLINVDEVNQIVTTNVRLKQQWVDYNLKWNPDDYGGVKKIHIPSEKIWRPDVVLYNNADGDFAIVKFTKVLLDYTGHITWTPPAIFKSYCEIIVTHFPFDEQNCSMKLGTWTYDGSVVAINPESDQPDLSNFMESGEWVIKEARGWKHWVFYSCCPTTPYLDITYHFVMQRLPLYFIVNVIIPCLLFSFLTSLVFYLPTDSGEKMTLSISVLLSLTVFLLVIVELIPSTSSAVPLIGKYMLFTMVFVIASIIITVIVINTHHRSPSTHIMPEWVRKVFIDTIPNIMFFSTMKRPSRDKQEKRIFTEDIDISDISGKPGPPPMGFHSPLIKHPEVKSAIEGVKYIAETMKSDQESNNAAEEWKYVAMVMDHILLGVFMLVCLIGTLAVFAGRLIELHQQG
Nicotinic acetylcholine receptor alpha1/beta1/gamma/delta, sequence (P09690 whole entry): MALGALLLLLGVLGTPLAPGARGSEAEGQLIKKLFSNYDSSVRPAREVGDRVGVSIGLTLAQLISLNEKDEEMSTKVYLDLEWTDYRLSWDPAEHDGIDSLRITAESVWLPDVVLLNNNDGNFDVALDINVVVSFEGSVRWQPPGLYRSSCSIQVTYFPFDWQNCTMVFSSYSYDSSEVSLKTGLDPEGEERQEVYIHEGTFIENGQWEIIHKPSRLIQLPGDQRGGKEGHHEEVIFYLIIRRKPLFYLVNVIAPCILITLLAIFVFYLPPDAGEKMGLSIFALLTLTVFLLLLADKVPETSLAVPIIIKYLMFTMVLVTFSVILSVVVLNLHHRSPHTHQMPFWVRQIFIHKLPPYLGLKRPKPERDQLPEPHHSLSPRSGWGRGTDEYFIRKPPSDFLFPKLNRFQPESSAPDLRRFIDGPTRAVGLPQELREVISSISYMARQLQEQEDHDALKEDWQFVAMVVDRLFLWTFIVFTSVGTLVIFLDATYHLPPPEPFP
Nicotinic acetylcholine receptor alpha1/beta1/gamma/delta, sequence (P02716 whole entry): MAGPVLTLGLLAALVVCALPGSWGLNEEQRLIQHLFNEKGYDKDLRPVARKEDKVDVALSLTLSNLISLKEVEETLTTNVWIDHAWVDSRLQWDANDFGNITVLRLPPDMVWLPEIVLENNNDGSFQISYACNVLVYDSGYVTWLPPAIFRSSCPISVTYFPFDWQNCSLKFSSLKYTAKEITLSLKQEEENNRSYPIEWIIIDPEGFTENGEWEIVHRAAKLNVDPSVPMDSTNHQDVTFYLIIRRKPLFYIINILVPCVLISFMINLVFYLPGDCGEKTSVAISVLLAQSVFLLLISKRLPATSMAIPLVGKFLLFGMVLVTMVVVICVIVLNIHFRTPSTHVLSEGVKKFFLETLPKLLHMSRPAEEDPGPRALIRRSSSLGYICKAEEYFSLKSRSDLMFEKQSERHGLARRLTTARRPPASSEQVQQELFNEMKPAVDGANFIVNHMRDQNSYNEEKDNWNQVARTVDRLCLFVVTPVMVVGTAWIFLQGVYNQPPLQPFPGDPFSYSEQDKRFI
Nicotinic acetylcholine receptor alpha1/beta1/gamma/delta, sequence (P04760 whole entry): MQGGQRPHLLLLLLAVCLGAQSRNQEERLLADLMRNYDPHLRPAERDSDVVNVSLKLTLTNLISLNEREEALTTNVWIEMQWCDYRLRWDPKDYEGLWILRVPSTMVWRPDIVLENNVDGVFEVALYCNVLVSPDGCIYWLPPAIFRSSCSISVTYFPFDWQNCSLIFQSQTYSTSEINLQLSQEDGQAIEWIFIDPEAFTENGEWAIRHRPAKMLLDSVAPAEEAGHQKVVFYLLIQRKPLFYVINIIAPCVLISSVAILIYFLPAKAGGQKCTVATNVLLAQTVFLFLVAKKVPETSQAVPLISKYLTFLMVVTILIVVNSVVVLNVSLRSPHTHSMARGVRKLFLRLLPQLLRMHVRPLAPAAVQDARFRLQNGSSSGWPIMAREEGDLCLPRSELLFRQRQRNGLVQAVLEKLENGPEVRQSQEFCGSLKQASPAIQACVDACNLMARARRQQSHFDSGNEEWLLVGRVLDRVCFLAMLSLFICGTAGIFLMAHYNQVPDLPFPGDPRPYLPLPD
T2 sequence (P02710 whole entry): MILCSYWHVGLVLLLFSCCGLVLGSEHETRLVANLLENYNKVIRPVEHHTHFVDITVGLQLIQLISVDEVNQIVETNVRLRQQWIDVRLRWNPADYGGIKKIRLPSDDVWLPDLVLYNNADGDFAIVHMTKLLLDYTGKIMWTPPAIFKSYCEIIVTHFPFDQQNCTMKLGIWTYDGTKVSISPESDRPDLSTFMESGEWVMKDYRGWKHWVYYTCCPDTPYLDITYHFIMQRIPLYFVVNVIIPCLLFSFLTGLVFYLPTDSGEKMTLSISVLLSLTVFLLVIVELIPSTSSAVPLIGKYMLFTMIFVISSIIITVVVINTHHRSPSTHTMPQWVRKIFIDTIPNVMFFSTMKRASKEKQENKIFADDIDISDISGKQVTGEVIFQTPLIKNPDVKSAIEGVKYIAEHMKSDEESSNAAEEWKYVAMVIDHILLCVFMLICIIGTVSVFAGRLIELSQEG
T2 sequence (P02712 whole entry): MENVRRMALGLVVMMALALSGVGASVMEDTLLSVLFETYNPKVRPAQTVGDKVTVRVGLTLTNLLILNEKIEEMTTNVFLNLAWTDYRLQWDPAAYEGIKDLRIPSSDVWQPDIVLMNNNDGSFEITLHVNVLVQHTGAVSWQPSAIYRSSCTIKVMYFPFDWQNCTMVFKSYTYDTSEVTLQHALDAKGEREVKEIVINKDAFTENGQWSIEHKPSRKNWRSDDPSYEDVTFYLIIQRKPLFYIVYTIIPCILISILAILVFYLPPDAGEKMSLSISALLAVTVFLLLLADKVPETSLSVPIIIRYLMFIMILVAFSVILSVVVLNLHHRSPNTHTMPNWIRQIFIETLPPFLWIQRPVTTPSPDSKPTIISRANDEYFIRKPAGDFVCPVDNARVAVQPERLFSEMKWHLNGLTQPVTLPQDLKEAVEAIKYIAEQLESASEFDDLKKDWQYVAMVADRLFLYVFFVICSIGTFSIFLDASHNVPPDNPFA
T2 sequence (P02718 whole entry): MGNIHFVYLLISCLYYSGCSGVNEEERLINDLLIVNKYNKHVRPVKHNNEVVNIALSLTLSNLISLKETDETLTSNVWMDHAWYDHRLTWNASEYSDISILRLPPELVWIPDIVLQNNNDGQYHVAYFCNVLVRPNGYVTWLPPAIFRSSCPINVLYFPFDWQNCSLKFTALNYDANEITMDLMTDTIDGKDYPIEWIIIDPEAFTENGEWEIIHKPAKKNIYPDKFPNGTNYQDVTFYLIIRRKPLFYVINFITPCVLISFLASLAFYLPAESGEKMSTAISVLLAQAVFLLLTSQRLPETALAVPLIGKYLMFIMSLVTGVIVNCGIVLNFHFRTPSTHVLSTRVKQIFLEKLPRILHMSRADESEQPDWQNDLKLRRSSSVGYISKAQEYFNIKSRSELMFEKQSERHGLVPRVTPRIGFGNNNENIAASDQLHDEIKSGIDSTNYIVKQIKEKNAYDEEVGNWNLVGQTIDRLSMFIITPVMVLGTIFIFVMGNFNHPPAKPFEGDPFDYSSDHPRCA
T2 sequence (P02714 whole entry): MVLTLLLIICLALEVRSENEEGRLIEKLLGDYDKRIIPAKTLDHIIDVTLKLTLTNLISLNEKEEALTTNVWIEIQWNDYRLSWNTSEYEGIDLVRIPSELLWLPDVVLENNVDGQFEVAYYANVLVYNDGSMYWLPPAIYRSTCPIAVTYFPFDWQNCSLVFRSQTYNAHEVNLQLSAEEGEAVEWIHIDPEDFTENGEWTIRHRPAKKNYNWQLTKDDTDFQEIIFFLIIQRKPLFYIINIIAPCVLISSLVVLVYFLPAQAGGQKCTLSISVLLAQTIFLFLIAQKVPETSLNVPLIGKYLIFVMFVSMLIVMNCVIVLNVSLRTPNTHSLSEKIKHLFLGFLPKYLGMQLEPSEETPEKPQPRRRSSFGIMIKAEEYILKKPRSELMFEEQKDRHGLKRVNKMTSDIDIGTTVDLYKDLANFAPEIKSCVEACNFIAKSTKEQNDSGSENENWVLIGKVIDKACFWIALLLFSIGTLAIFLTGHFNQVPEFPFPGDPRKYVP

Row | Compound | Max response [1] [%] | nH [2] | EC50 [5] [µM] | Emax [6] [%] | Emax [7] [%] | IC50 [8] [µM] | EC50 [10] [nM] | IC50 [13] [µM] | EC50 [16] [µM] | other results
1 | CCOC(=O)c1cncn1[C@@H](C)c1ccccc1 [S-ETOMIDATE] | 110 | 1.9 | 57 | – | – | – | – | – | – | Concentration [3]: 100 µM; Emax [4]: 2.9%
2 | CCOC(=O)c1cncn1[C@H](C)c1ccccc1 [ETOMIDATE] | 110 | 1.2 | 3.4 | 127 | 18 | 50 | 2300 | – | – | IC50 (Acetylcholine receptor [9]): 41 µM; Concentration (Torpedo): 300 µM
3 | CC(c1ccccc1)n1cncc1C(=O)OCCC1(C)N=N1 (stereo unspecified) [AZIETOMIDATE] | – | – | – | – | – | 25 | – | – | – | Partition coefficient [11]: 3600; solubility [12]: 540 µM (≈ 161 µg/mL)
4 | C[C@@H](c1ccccc1)n1cncc1C(=O)OCCC1(C)N=N1 | 94 | 1.6 | – | – | – | – | 14000 | 66.3 | 20 | inhibition [14]: 60%; Emax [15]: 0.5%
5 | C[C@H](c1ccccc1)n1cncc1C(=O)OCCC1(C)N=N1 | 94 | 1.5 | – | 127 | 14 | – | 2200 | 104 | 2 | inhibition [17]: < 90%; IC50 [18]: 4.9 µM; EC50 [19]: 37 µM; IC50 (Acetylcholine receptor [20]): 23 µM; EC50 [21]: 1200 nM
